Reference: publication PMC4451255 (Bioorganic & medicinal chemistry, 2015)
Substitutions are numbered along the chain they refer to.

Experiments:
wild-type Shp2 [1] = molecular target: T1, wild-type Shp2 (Homo sapiens, UniProt Q06124); experiment: FlAsH inhibition of purified PTP catalytic domain, pNPP assay; assay type: biochemical
T1 sequence (Q06124 247-517 limits assumed): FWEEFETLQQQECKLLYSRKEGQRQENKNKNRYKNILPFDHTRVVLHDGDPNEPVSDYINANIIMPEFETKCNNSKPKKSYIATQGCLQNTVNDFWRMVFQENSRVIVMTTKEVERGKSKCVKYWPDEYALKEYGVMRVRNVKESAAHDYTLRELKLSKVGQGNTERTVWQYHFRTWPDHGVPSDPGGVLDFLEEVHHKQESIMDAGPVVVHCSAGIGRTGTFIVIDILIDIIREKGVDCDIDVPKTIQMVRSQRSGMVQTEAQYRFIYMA
Method in brief: (§1)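 Two set-ups, both using His6-tagged catalytic domain (50 nM) and pNPP in pH 7.0 3,3-dimethylglutarate buffer. In the first, enzyme is incubated with 125 nM test compound plus β-mercaptoethanol (0–1 mM), then activity is normalized to no-compound controls. In the second, there is no pre-incubation: pNPP at the enzyme's KM sits with a fixed compound level at 37 °C, enzyme starts the reaction, and A405 is followed continuously.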

V368C Shp2 [2] = molecular target: T2, V368C Shp2 (Homo sapiens, UniProt Q06124, V368C); experiment: as above; assay type: biochemical
T2 sequence (Q06124 247-517 V368C limits assumed): T1 sequence (Q06124 247-517 limits assumed) with V122C
Method in brief: as §1

wild-type PTP1B [3] = experiment: FlAsH inhibition of purified PTP catalytic domain, pNPP assay; assay type: biochemical, human; details: purified enzyme 50 nM, 120-minute pre-incubation
Method in brief: (§2)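 His6-tagged PTP catalytic domains (50 nM) are pre-incubated 120 min at 37 °C with test compound or DMSO (1% v/v). Activity is then assayed at 37 °C with pNPP at each enzyme's previously determined KM in 50 mM 3,3-dimethylglutarate pH 7.0, 1 mM EDTA, 50 mM NaCl. The reaction is quenched with NaOH and A405 read. Activity is normalized to DMSO-only control, triplicate, ≥3 independent experiments.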

P87C PTP1B [4] = molecular target: T3, P87C PTP1B (Homo sapiens, UniProt P18031, P87C); experiment: FlAsH inhibition of purified PTP catalytic domain, pNPP assay; assay type: biochemical; details: 500 nM FlAsH, continuous pNPP assay
T3 sequence (P18031 3-277 P87C limits assumed): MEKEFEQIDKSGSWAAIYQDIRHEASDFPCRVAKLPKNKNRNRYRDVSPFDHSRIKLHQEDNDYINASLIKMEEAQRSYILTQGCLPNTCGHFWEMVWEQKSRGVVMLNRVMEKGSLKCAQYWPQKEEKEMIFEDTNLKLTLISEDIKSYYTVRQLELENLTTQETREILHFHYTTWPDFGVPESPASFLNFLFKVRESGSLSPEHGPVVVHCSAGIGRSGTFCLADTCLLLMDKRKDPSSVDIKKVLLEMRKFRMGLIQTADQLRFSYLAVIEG
Method in brief: (§3)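 No pre-incubation. pNPP at the enzyme's KM is held with 500 nM test compound or DMSO (1%) in pH 7.0 PTP buffer at 37 °C, and reactions are started by adding His6-tagged catalytic domain (50 nM). A405 is monitored continuously at 37 °C. Rates over 1-min windows are normalized to DMSO control; three independent runs are averaged and fitted as single-variable exponential decay.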

P87C/A122C PTP1B [5] = molecular target: T4, P87C/A122C PTP1B (Homo sapiens, UniProt P18031, A122C/P87C); experiment: as above; assay type: biochemical; details: purified enzyme 50 nM, time-dependent
T4 sequence (P18031 3-277 P87C/A122C limits assumed): T3 sequence (P18031 3-277 P87C limits assumed) with A120C
Method in brief: as §3

wild-type FAP-1 [6] = experiment: FlAsH inhibition of purified PTP catalytic domain, pNPP assay; assay type: biochemical, human; details: purified enzyme 50 nM, one equivalent of FlAsH
Method in brief: as §2

P2285C/Q2320C FAP-1 [7] = experiment: as above; assay type: biochemical, human; details: purified enzyme 50 nM, one equivalent of FlAsH
Method in brief: as §2

wild-type PTPH-1 [8] = experiment: as above; assay type: biochemical, human; details: purified enzyme 50 nM, one equivalent of FlAsH
Method in brief: as §2

P720C/H755C PTPH-1 [9] = experiment: as above; assay type: biochemical, human; details: purified enzyme 50 nM, one equivalent of FlAsH
Method in brief: as §2

wild-type HePTP [10] = experiment: as above; assay type: biochemical, human; details: purified enzyme 50 nM, one equivalent of FlAsH
Method in brief: as §2

P160C/V184C HePTP [11] = experiment: FlAsH inhibition of purified PTP catalytic domain, pNPP assay; assay type: biochemical, human; details: purified enzyme 50 nM, one equivalent of FlAsH
P2285C/Q2320C FAP-1 [12] = experiment: FlAsH inhibition of total PTP activity of crude E. coli lysates, pNPP; assay type: biochemical, human; details: whole-cell E. coli lysate
Method in brief: (§4)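 Cells are lysed by French press (~2000 psi) in 50 mM Tris pH 7.8, 500 mM NaCl, 5 mM imidazole. Clarified lysate takes compound or DMSO (1%) for 120 min at 37 °C. Total pNPP activity is normalized to DMSO.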

P720C/H755C PTPH-1 [13] = experiment: as above; assay type: biochemical, human; details: whole-cell E. coli lysate
Method in brief: as §4

P160C/V184C HePTP [14] = experiment: FlAsH inhibition of total PTP activity of crude E. coli lysates, pNPP; assay type: biochemical, human; details: whole-cell E. coli lysate
wild-type FAP-1 [15] = experiment: FlAsH inhibition of total PTP activity of crude E. coli lysates, pNPP; assay type: biochemical, human; details: whole-cell E. coli lysate, FlAsH concentrations that strongly inhibit the mutant
Method in brief: as §4

wild-type PTPH-1 [16] = experiment: as above; assay type: biochemical, human; details: whole-cell E. coli lysate, FlAsH concentrations that strongly inhibit the mutant
Method in brief: as §4

wild-type HePTP [17] = experiment: as above; assay type: biochemical, human; details: whole-cell E. coli lysate, FlAsH concentrations that strongly inhibit the mutant
Method in brief: as §4

wild-type Shp2 [18] = molecular target: T1, wild-type Shp2; experiment: SDS/PAGE and fluorescence visualization of protein/FlAsH complexes; assay type: binding; details: 6 μM FlAsH, 2 μg enzyme, UV visualization
V368C Shp2 [19] = molecular target: T2, V368C Shp2; experiment: as above; assay type: binding; details: 6 μM FlAsH, 2 μg enzyme, UV visualization, band at approximately 37 kD
wild-type PTP1B [20] = experiment: as above; assay type: binding, human; details: 6 μM FlAsH, UV visualization
P87C PTP1B [21] = molecular target: T3, P87C PTP1B; experiment: as above; assay type: binding; details: 6 μM FlAsH, UV visualization
P87C/A122C PTP1B [22] = molecular target: T4, P87C/A122C PTP1B; experiment: as above; assay type: binding; details: 6 μM FlAsH, UV visualization, band at 45 kD
V368C Shp2 [23] = molecular target: T2, V368C Shp2; experiment: Mass-spectrometry-based FlAsH-induced cysteine-protection assay; assay type: binding; details: 2.7 μM enzyme, 27 μM FlAsH, 50 mM iodoacetic acid, LC/MS/MS
Method in brief: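 Enzyme (2.7 μM) is incubated 30 min with 27 μM test compound or DMSO in pH 7.0 dimethylglutarate/EDTA/1 mM TCEP. Free cysteines are carboxymethylated with 50 mM iodoacetic acid (30 min), quenched with 100 mM TCEP, precipitated and gel-separated, then trypsin-digested in gel. Nano-LC/MS/MS uses HCD. Peptide precursor intensity ratios (compound/DMSO) are normalized to the mean of non-cysteine peptide ratios.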

[24] = 500 nM FlAsH, continuous pNPP assay, no pre-incubation

Question: What does the source list for `O=C(O)c1ccccc1-c1c2ccc(=O)c([As]3SCCS3)c-2oc2c([As]3SCCS3)c(O)ccc12` [FlAsH]?
Answer: effect of β-mercaptoethanol on FlAsH's inhibitory effects (wild-type Shp2 [1]; 125 nM FlAsH, varying β-ME): attenuates; time to 50% activity (wild-type Shp2 [1]; [24]): ~ 11 minutes; effect of β-mercaptoethanol on potency of FlAsH inhibition (V368C Shp2 [2]; 125 nM FlAsH, varying β-ME up to 8,000 times excess): no significant changes; time to 50% activity (V368C Shp2 [2]; [24]): ~ 7 minutes; effect of FlAsH on enzymatic activity (wild-type PTP1B [3]): unaffected; time for phosphatase activity to decrease to 50% of initial rate (P87C PTP1B [4]): approximately 10 minutes; inhibition by FlAsH (P87C/A122C PTP1B [5]): potently inhibited; inhibition of phosphatase activity (wild-type FAP-1 [6]): not significantly inhibited; inhibition of phosphatase activity (P2285C/Q2320C FAP-1 [7]): drastically reduced catalytic activity; inhibition of phosphatase activity (wild-type PTPH-1 [8]): not significantly inhibited; inhibition of phosphatase activity (P720C/H755C PTPH-1 [9]): novel sensitivity to FlAsH; inhibition of phosphatase activity (wild-type HePTP [10]): not significantly inhibited; inhibition of phosphatase activity (P160C/V184C HePTP [11]): drastically reduced catalytic activity; inhibition of total PTP activity of lysate (P2285C/Q2320C FAP-1 [12]): strongly inhibited; inhibition of total PTP activity of lysate (P720C/H755C PTPH-1 [13]): strongly inhibited; inhibition of total PTP activity of lysate (P160C/V184C HePTP [14]): strongly inhibited; inhibition of total PTP activity of lysate (wild-type FAP-1 [15]): no effects; inhibition of total PTP activity of lysate (wild-type PTPH-1 [16]): no effects; inhibition of total PTP activity of lysate (wild-type HePTP [17]): no effects; fluorescent band of protein/FlAsH conjugate after SDS/PAGE (wild-type Shp2 [18]): not present; fluorescent band of protein/FlAsH conjugate after SDS/PAGE (V368C Shp2 [19]): strongly fluorescent band; fluorescent band of protein/FlAsH conjugate after SDS/PAGE (wild-type PTP1B [20]): fail to produce strongly fluorescent bands; fluorescent band of protein/FlAsH conjugate after SDS/PAGE (P87C PTP1B [21]): fail to produce strongly fluorescent bands; fluorescent band of protein/FlAsH conjugate after SDS/PAGE (P87C/A122C PTP1B [22]): strongly fluorescent band; protection of cysteines from modification by IAA (V368C Shp2 [23]): strongly protects C333, C367, and C368
